This note sets out measurements from ChEMBL document CHEMBL1154067, “Antiviral and cytotoxic activities of aminoarylazo compounds and aryltriazene derivatives” (Bioorg Med Chem, 2009).

Calls of active or inactive are those of the source. How the calls were made is not given here.

The first data set deals with Yellow fever virus. Kind of data set: Antiviral activity against Yellow fever virus infected in BHK-21 cells assessed as inhibition of virus-induced cytopathicity after 3 to 4 days by MTT assay. It counts as functional, organism-based.
Conditions: not given
(In general: Damage to the host cells serves as the signal in cytopathic effect assays.)
Broadly, the EC50 is the midpoint of the concentration-response curve. With `c1ccc(/N=N/Nc2ccccc2)cc1`, the EC50 was more than 100 µM.

As for `Clc1cccc(/N=N/N2CCCC2)c1`, the EC50 was more than 100 µM.

Consider `c1ccc(/N=N/N2CCN(c3ncccn3)CC2)cc1`, for which the 50% effective concentration (EC50) was more than 100 µM.

For the molecule `O=c1cccc2n1CC1CC2CN(/N=N/c2ccc(Cl)cc2)C1` (configuration not stated), the EC50 was more than 85 µM.

Consider `Clc1ccc(/N=N/N2CCCCC2)cc1`, for which the EC50 was more than 100 µM.

The subject of a further data set is Coxsackievirus B2. Briefly: Antiviral activity against Coxsackie virus type B2 virus infected in african green monkey Vero-76 cells after 3 days by plaque reduction assay. It counts as functional, organism-based. Conditions: Enterovirus B, Vero 76, 72 h. In short, it runs like this: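 Vero 76 cells seeded at 2 × 10^5 cells/well, grown overnight to confluence at 37 °C in 5% CO2, then infected at 50–100 PFU/well. Unadsorbed virus removed. Overlay of DMEM with 1% inactivated FCS and 0.75% methylcellulose, with or without serial compound dilutions. After 3 days at 37 °C, fixed and stained with crystal violet in PBS/50% ethanol; plaques counted. EC50 is the concentration reducing plaque number by 50%.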
A general note: Plaque reduction counts the foci of infection that form in a cell layer.
Molecule `c1ccc(/N=N/Nc2ccccc2)cc1` showed a half-maximal effective concentration (EC50) of more than 90 µM.

`Clc1cccc(/N=N/N2CCCC2)c1` displayed an EC50 of more than 100 µM.

The molecule `c1ccc(/N=N/N2CCN(c3ncccn3)CC2)cc1` had an EC50 of 10 µM.

In turn, `O=c1cccc2n1CC1CC2CN(/N=N/c2ccc(Cl)cc2)C1` (configuration not stated) displayed an EC50 of more than 55 µM.

On to `Clc1ccc(/N=N/N2CCCCC2)cc1`, for which the EC50 was more than 100 µM.

Test system in a further data set: not listed separately
Briefly: Cytotoxicity against MDBK cells after 48 to 96 hrs by MTT assay. It counts as cell-based, Bos taurus. Conditions: cattle, mdbk. In outline:
(§1)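 Mock-infected cells in maintenance medium, MDBK at 6 × 10^5 and BHK at 1 × 10^6 cells/mL initial density, with or without serial compound dilutions. Run in parallel with antiviral assays. Viability by MTT after 48–96 h at 37 °C, 5% CO2. CC50 = concentration reducing viability 50%.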
Background: Tetrazolium dyes change colour on reduction, which living cells bring about.
As a reminder, the CC50 is the concentration at which the toxic effect on the cells reaches its halfway point. `Clc1cccc(/N=N/N2CCCC2)c1`: the CC50 was more than 100 µM.

As for `c1ccc(/N=N/N2CCN(c3ncccn3)CC2)cc1`, the 50% cytotoxic concentration (CC50) was more than 100 µM.

`O=c1cccc2n1CC1CC2CN(/N=N/c2ccc(Cl)cc2)C1` (configuration not stated) returned a half-maximal cytotoxic concentration (CC50) of 97 µM.

The molecule `Clc1ccc(/N=N/N2CCCCC2)cc1` came in with a CC50 of more than 100 µM.

The test system of a further data set is MT4. Briefly: Cytotoxicity against human MT4 cells after 96 hrs by MTT assay. It counts as cell-based. Conditions: mt4, 96 h. In outline:
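Exponentially growing mock-infected MT-4 seeded at 1 × 10^5 cells/mL in RPMI-1640 with 10% FCS, penicillin and streptomycin. Incubated with or without serial compound dilutions at 37 °C, 5% CO2. Viability by MTT after 96 h. CC50 = concentration reducing viability 50%.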
The molecule `Clc1cccc(/N=N/N2CCCC2)c1` had a CC50 of more than 100 µM.

In turn, `c1ccc(/N=N/N2CCN(c3ncccn3)CC2)cc1` returned a 50% cytotoxic concentration (CC50) of 90 µM.

As for `O=c1cccc2n1CC1CC2CN(/N=N/c2ccc(Cl)cc2)C1` (configuration not stated), the cytotoxic concentration (CC50) came to 46 µM.

For `Clc1ccc(/N=N/N2CCCCC2)cc1`, the CC50 is more than 100 µM.

The subject of the next data set is Vaccinia virus. Briefly: Antiviral activity against Vaccinia virus after 3 days by plaque reduction assay. It counts as functional, organism-based. Conditions: Orthopoxvirus vaccinia.
Regarding `c1ccc(/N=N/Nc2ccccc2)cc1`, the result was inactive.

Turning to `Clc1cccc(/N=N/N2CCCC2)c1`, the result was inactive.

In the case of `c1ccc(/N=N/N2CCN(c3ncccn3)CC2)cc1`, the outcome was inactive.

As to `O=c1cccc2n1CC1CC2CN(/N=N/c2ccc(Cl)cc2)C1` (configuration not stated), the result was inactive.

Regarding `Clc1ccc(/N=N/N2CCCCC2)cc1`, the outcome was inactive.

In a further data set the test system is Vero. Briefly: Cytotoxicity against african green monkey Vero 76 cells by crystal violet staining. Conditions: chlorocebus sabaeus, vero. Type of data set: cell-based. In outline:
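Mock-infected Vero 76 seeded at 4 × 10^5 cells/mL, run in parallel with plaque assays, with or without serial compound dilutions. Cell number of monolayers determined by crystal violet staining. CC50 = concentration reducing viable cell number 50%.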
The molecule `Clc1cccc(/N=N/N2CCCC2)c1` displayed a CC50 not below 100 µM.

`c1ccc(/N=N/N2CCN(c3ncccn3)CC2)cc1` came in with a CC50 of 65 µM.

Molecule `O=c1cccc2n1CC1CC2CN(/N=N/c2ccc(Cl)cc2)C1` (configuration not stated) had a CC50 of 55 µM.

Consider `Clc1ccc(/N=N/N2CCCCC2)cc1`, for which the CC50 was more than 100 µM.

The test system of a further data set is Respiratory syncytial virus. Briefly: Antiviral activity against Respiratory syncytial virus A2 infected in Vero-76 cells after 5 days by plaque reduction assay. Type of data set: functional, organism-based. Conditions: human respiratory syncytial virus, A2, Vero 76, 120 h.
For `c1ccc(/N=N/Nc2ccccc2)cc1`, the EC50 was not below 90 µM.

In turn, `Clc1cccc(/N=N/N2CCCC2)c1` registered an EC50 of more than 100 µM.

The molecule `c1ccc(/N=N/N2CCN(c3ncccn3)CC2)cc1` came in with an EC50 of more than 65 µM.

In the case of `O=c1cccc2n1CC1CC2CN(/N=N/c2ccc(Cl)cc2)C1` (configuration not stated), the EC50 was more than 55 µM.

In turn, `Clc1ccc(/N=N/N2CCCCC2)cc1` registered an EC50 of more than 100 µM.

In the next data set the test system is Human immunodeficiency virus 1. Kind of data set: Antiviral activity against HIV1 infected in human MT4 cells assessed as inhibition of virus-induced cytopathicity after 4 days by MTT assay. Type of data set: functional, organism-based.
Conditions: not given
With `c1ccc(/N=N/Nc2ccccc2)cc1`, the inhibition result was “inactive”.

Regarding `Clc1cccc(/N=N/N2CCCC2)c1`, the inhibition entry is “inactive”.

As to `c1ccc(/N=N/N2CCN(c3ncccn3)CC2)cc1`, the inhibition result is “inactive”.

Regarding `O=c1cccc2n1CC1CC2CN(/N=N/c2ccc(Cl)cc2)C1` (configuration not stated), the inhibition result was “inactive”.

In the case of `Clc1ccc(/N=N/N2CCCCC2)cc1`, the inhibition result was “inactive”.

Test system in a further data set: not listed separately
Briefly: Cytotoxicity against hamster BHK21 cells assessed as reduction in cell viability after 48 to 96 hrs by MTT assay. Conditions: bhk-21. Type of data set: cell-based, Mesocricetus auratus, BHK-21. In outline:
as §1
`Clc1cccc(/N=N/N2CCCC2)c1`: the CC50 is more than 100 µM.

Take `c1ccc(/N=N/N2CCN(c3ncccn3)CC2)cc1`: the CC50 is more than 100 µM.

For the molecule `O=c1cccc2n1CC1CC2CN(/N=N/c2ccc(Cl)cc2)C1` (configuration not stated), the CC50 came to 85 µM.

On to `Clc1ccc(/N=N/N2CCCCC2)cc1`, for which the cytotoxic concentration (CC50) was more than 100 µM.

A further data set has as its system Poliovirus 1. Briefly: Antiviral activity against Human poliovirus 1 strain Sabin after 2 days by plaque reduction assay. Type of data set: functional. Conditions: Enterovirus C, 48 h.
`c1ccc(/N=N/Nc2ccccc2)cc1`: the concentration for a half-maximal effect (EC50) is more than 90 µM.

Consider `Clc1cccc(/N=N/N2CCCC2)c1`, for which the EC50 is not below 100 µM.

For the molecule `c1ccc(/N=N/N2CCN(c3ncccn3)CC2)cc1`, the EC50 is more than 65 µM.

`O=c1cccc2n1CC1CC2CN(/N=N/c2ccc(Cl)cc2)C1` (configuration not stated) showed a 50% effective concentration (EC50) of more than 55 µM.

Consider `Clc1ccc(/N=N/N2CCCCC2)cc1`, for which the EC50 is more than 100 µM.

A further data set deals with Human alphaherpesvirus 1. Briefly: Antiviral activity against HSV1 infected in Vero-76 cells after 3 days by plaque reduction assay. It counts as functional, organism-based. Conditions: Human alphaherpesvirus 1, Vero 76, 72 h.
For the molecule `c1ccc(/N=N/Nc2ccccc2)cc1`, the 50% effective concentration (EC50) was more than 90 µM.

In turn, `Clc1cccc(/N=N/N2CCCC2)c1` registered a concentration giving a half-maximal response (EC50) of more than 100 µM.

The molecule `c1ccc(/N=N/N2CCN(c3ncccn3)CC2)cc1` returned an EC50 of more than 65 µM.

With `O=c1cccc2n1CC1CC2CN(/N=N/c2ccc(Cl)cc2)C1` (configuration not stated), the concentration for a half-maximal effect (EC50) is more than 55 µM.

`Clc1ccc(/N=N/N2CCCCC2)cc1`: the concentration for a half-maximal effect (EC50) was more than 100 µM.

The next data set concerns Mammalian orthoreovirus 1. Kind of data set: Antiviral activity against Reovirus-1 infected in BHK-21 cells assessed as inhibition of virus-induced cytopathicity after 3 to 4 days by MTT assay. It counts as functional, organism-based. Conditions: Mammalian orthoreovirus 1, BHK-21. In outline:
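BHK-21 cells seeded at 5 × 10^4 cells/well, grown overnight to confluent monolayers at 37 °C in 5% CO2, then infected at m.o.i. 0.01 in serum-free medium. One hour later, MEM Earle's with 1% final inactivated FCS added, with or without serial compound dilutions. Viability read by MTT after 3–4 days at 37 °C. EC50 is the concentration giving 50% protection from cytopathogenicity.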
In the case of `c1ccc(/N=N/Nc2ccccc2)cc1`, the concentration for a half-maximal effect (EC50) was more than 100 µM.

`Clc1cccc(/N=N/N2CCCC2)c1`: the concentration giving a half-maximal response (EC50) is more than 100 µM.

Consider `c1ccc(/N=N/N2CCN(c3ncccn3)CC2)cc1`, for which the concentration giving a half-maximal response (EC50) is more than 100 µM.

For the molecule `O=c1cccc2n1CC1CC2CN(/N=N/c2ccc(Cl)cc2)C1` (configuration not stated), the 50% effective concentration (EC50) was more than 85 µM.

Turning to `Clc1ccc(/N=N/N2CCCCC2)cc1`, the EC50 is more than 100 µM.

A further data set has as its system Bovine viral diarrhea virus 1. Briefly: Antiviral activity against Bovine viral diarrhea virus infected in MDBK cells assessed as inhibition of virus-induced cytopathicity after 3 to 4 days by MTT assay. It counts as functional, organism-based. Conditions: Bovine viral diarrhea virus isolates and strains.
For `c1ccc(/N=N/Nc2ccccc2)cc1`, the EC50 is more than 100 µM.

The next data set has as its system Vesicular stomatitis virus. Kind of data set: Antiviral activity against Vesicular stomatitis virus after 2 days by plaque reduction assay. Type of data set: functional, organism-based.
Conditions: not given
Turning to `c1ccc(/N=N/Nc2ccccc2)cc1`, the outcome was inactive.

As for `Clc1cccc(/N=N/N2CCCC2)c1`, the outcome was inactive.

As for `c1ccc(/N=N/N2CCN(c3ncccn3)CC2)cc1`, the outcome was inactive.

`O=c1cccc2n1CC1CC2CN(/N=N/c2ccc(Cl)cc2)C1` (configuration not stated): the result was inactive.

Turning to `Clc1ccc(/N=N/N2CCCCC2)cc1`, the outcome was inactive.
